BaF3 parental = parental Ba/F3 cell viability inhibition, counter-screen for JAK2V617F inhibitor project, murine pro-B, CellTiter-Glo luminescence; CellTiter-Glo ATP luminescence; 1.1% of 220,000 active; inhibition, % at 5.6 µM;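 active = inhibition above a per-campaign cutoff, the mean inhibition of all tested compounds plus 3 SD, cut at about 27% in these data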
APP 5UTR inh = inhibitors of APP translation via 5'UTR reporter, primary screen, APP 5'UTR luciferase, SH-SY5Y cells | inhibition, % at 2 µM | 0.82% of 190,000 active | SH-SY5Y APP 5'UTR-luciferase reporter, luminescence;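 active = inhibition above a set limit, derived from the sample mean plus 3 SD, cut at about 45% in these data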
MT stabilizer = microtubule stabilizers in HeLa cells, primary screen, imaging, high-content imaging. HeLa tubulin immunostaining HCS, 24 h; share of cells brighter than vehicle mean+2SD. % tubulin-high responders, % at 10 µM. 0.83% of 200,000 active. AID 2205, 2009;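 active = plate Z-score above 3 for both tubulin-high and condensed-nucleus cell shares, with cell loss under 80%, at 10 µM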;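 also: anti alpha tubulin signal scored within the nucleus-defined area of each cell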
IEC-6 cytotox = cytotoxicity in IEC-6 intestinal epithelial cells, primary screen, cytotoxicity control for KLF5 inhibitor project, cell-based, luminescence; inhibition, % at 5 µM; IEC-6 cytotoxicity, luminescence viability; AID 1825, 2009; 0.78% of 290,000 active; in the data active = inhibition above about 22%
bCat nuc transl = modulators of beta-catenin nuclear translocation, primary screen, imaging, HeLa cells, immunofluorescence, high-content; nuclear translocation activity, % at 5 µM; 0.3% of 190,000 active;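 active = nuclear translocation activity above 50% at 5 µM, with a well cell count of 50 or more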;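 also: per-cell ratio of nuclear to cytoplasmic median beta-catenin stain intensity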
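Test system: human HeLa cell line; Doses: 5 µM primary, 0.02–20 µM confirmation; Incubation: 24 h compound exposure, 37°C; Detection: beta-catenin immunofluorescence imaging with DAPI; Read-out: beta-catenin nuclear/cytoplasmic ratio, % activation.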
Ba/F3 V617F tox = reduced viability of JAK2V617F-dependent Ba/F3 cells, primary screen, JAK2V617F inhibitor project, cell-based, Ba/F3 EpoR-JAK2V617F, luminescence; ATP luminescence; inhibition, % at 5.6 µM; 1.1% of 220,000 active; AID 1446, 2008;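 active = inhibition above the campaign mean plus 3 SD over all tested compounds, cut at about 24% in these data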;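 also: cytokine-independent growth of Ba/F3 cells driven by EpoR plus mutant JAK2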
Hits are given with their value; - = inactive; . = no result given; ! = a repeat was not active. In the library only some 2.2% were active in any assay of this set; here they are far more common.

SMILES | BaF3 parental | APP 5UTR inh | MT stabilizer | IEC-6 cytotox | bCat nuc transl | Ba/F3 V617F tox
CN(C(=O)C1CCC(CNS(=O)(=O)c2cccc3cccnc23)CC1)C1CCCCC1 (centres undefined) | . | . | . | - | . | .
C/C=C/COC(=O)c1[nH]c2c(c1C)C(=O)CC(c1ccco1)C2 (centres undefined) | 78 | 95 | - | 83 | 154 | 78
O=C(Nc1ccc(NC(=O)c2ccccc2)nc1)c1ccncc1 | - | - | - | - | - | -
CC(C)c1ccc(NC(=O)COc2ccc(F)cc2C(=O)c2cnn(-c3ccccc3)c2)cc1 | - | - | 20 | - | . | -
CCN(CC)c1ccc(/C=N/NC(=O)c2cccc(S(=O)(=O)N3CCOCC3)c2)c(O)c1 | - | 60.3 | - | - | - | -
COc1ccc(S(=O)(=O)N(C(=O)c2ccncc2)c2ccc3oc4c(c3c2)CCCC4)cc1 | - | - | 22 | - | - | -
Cc1c(NC(=S)/C=C2\N(C)c3ccccc3C2(C)C)c(=O)n(-c2ccccc2)n1C | 49.8 | - | - | - | - | -
CC(C)(CO)NCc1cccc(OCc2ccc(Cl)cc2)c1 | - | - | - | - | - | -
CCN1C=CC(=C2C(=O)c3ccccc3C2=O)C=C1 | - | 70 | - | - | . | -
CCN(Cc1ccccc1)C(=O)CS(=O)(=O)c1ccccc1 | - | - | - | - | - | -
CCn1c(NC2CCCCC2)nc2ccccc21 | - | - | - | - | - | -
Cc1cc(C)cc(OCC(=O)N(Cc2ccccc2)C2CCS(=O)(=O)C2)c1 (centres undefined) | . | . | . | - | . | .
O=C(c1ccc(Br)cc1)N1CCC(C(=O)N2CCN(Cc3ccccc3)CC2)CC1 | . | . | . | - | . | .
c1cc2c(cc1C1=NNC(=NC3CC3)SC1)OCCO2 | - | 51.0 | - | - | - | -
CC(=O)c1ccc(OCc2cc(C(=O)N3CC4C[C@@H]5CC3C[C@H](C4)C5)no2)cc1 | . | . | . | - | . | .
CCc1ccc(C(C(=O)NC2CCCC2)N(Cc2cccnc2)C(=O)c2csnn2)cc1 (centres undefined) | . | . | . | - | . | .
CC(=O)n1c2ccccc2c2ccccc21 | - | - | - | - | . | -
Cc1ccc(NC2=NC3(CCCC3)N=C(N)N2)c(C)c1 | - | - | 24.6 | - | - | -
Cc1cccc(N2CCN(C(=O)c3cn(C)c(=O)c4c3c3ccccc3n4C)CC2)c1C | - | - | - | - | - | -
N=c1ccn(CC(=O)c2ccc(-c3ccccc3)cc2)cc1 | 75 | - | - | - | - | 98
CC1(C)CC(=O)C(C(C2=C(O)CC(C)(C)CC2=O)c2ccc([N+](=O)[O-])cc2)C(=O)C1 (centres undefined) | - | - | - | - | - | -
COc1cc2nc(SCc3c(C)noc3C)n(CCC3=CCCCC3)c(=O)c2cc1OC | - | - | 38 | - | - | -
CC[N+]1(CC)CC2=Cc3c(ccc4ccccc34)CC2C1 (centres undefined) | 61 | - | - | - | . | 70
CCN(CC)c1nc2c(c(=O)[nH]c(=O)n2C)n1CCCc1ccccc1 | . | . | . | - | . | .
CCCCc1nnc(NC(=O)C(C)Sc2nc(O)c(Cc3ccccc3)c(=O)[nH]2)s1 (centres undefined) | - | - | - | - | - | -
SMILES | BaF3 parental | APP 5UTR inh | MT stabilizer | IEC-6 cytotox | bCat nuc transl | Ba/F3 V617F tox
Cc1cc(Br)c2[nH]cc(CCNC(=O)c3ccco3)c2c1 | . | . | . | - | . | .
O=C(COc1ccccc1C(=O)Nc1ccccc1)c1ccc(Br)cc1 | - | - | - | - | - | -
CC(C)(C)c1nc2ccccc2c2nnc(SCC(=O)Nc3nc4ccccc4s3)n12 | - | - | - | - | - | -
O=C(N/N=C/c1ccc(O)c(O)c1)c1ccc(CSc2cccc3cccnc23)cc1 | 27 | - | - | - | - | 62
C/C(CCC(C)C)=N\NC(=O)COc1ccccc1-c1ccccc1 | - | 94 | - | - | - | -
CCn1c(C)[n+](CC(O)COCC2CC=CCC2)c2ccccc21 (centres undefined) | 41 | - | - | - | . | 27
Cc1nc2c(-c3ccc(Cl)cc3)c(C)[nH]n2c(=O)c1Cc1ccccc1 | 41.4 | - | - | - | - | 31.5
Cc1[nH]c2ccccc2c1CCN(Cc1cccnc1)C(=S)NC(C)(C)C | . | . | . | - | . | .
Cc1ccc2nc(Br)c3c(c2c1)OC(CBr)C3 (centres undefined) | . | . | . | - | . | .
Cc1cc[n+](CCC(=O)O)c2ccccc12 | - | - | - | - | - | -
O=C(OCCN1C(=O)c2cccc3c(N4CCOCC4)ccc(c23)C1=O)c1cccc(Cl)c1 | - | - | 16 | - | 56 | -
CCN(CC)c1ccc(NC(=O)c2ccc3c(c2)c(C)c(C)n3C)cc1 | - | - | 14 | - | . | -
CSc1cc(-c2ccccc2)n(Cc2ccccc2Cl)c(=O)c1C#N | - | - | 43.4 | - | . | -
COc1ccc(CC2=CC(=O)c3ccccc3C2=O)cc1 | . | . | . | - | . | .
Cc1cc2oc(=O)cc(CN3CCCCC3C)c2cc1Cl (centres undefined) | . | . | . | - | . | .
CCOC(=O)C1=C(C)N=c2s/c(=C\c3ccc(O)c([N+](=O)[O-])c3)c(=O)n2C1c1ccccc1OC (centres undefined) | . | . | . | - | . | .
COc1ccc(S(=O)(=O)NCC2CCCN(C(=O)CCSC)C2)cc1 (centres undefined) | . | . | . | - | . | .
CC(OC(=O)c1ccccc1Nc1ccc(SC(F)F)cc1)C(N)=O (centres undefined) | - | - | - | 28 | . | -
CCSc1nc(-c2ccccc2)nc(C(Cl)Cl)n1 | - | 47 | - | - | - | -
O=S(=O)(C/C(=C/CO)S(=O)(=O)c1ccccc1)c1ccccc1 | 100 | 80 | - | 96 | - | 101
CC(C)C1COS(=O)(=O)NC1CC(=O)SC(C)(C)C (centres undefined) | . | . | . | - | . | .
Cc1cccc(N2CCN(C(=O)Cc3ccccc3[N+](=O)[O-])CC2)c1C | . | . | . | - | . | .
COc1ccc(C(C(=O)NCC2CCCO2)N(Cc2ccccc2)C(=O)CNC(=O)c2ccco2)cc1OC (centres undefined) | . | . | . | - | . | .
O=C(COC(=O)CCc1c[nH]c2ccccc12)NC(c1ccccc1)c1ccccc1 | 76 | - | - | - | - | -
COc1ccc(/C=N/NC(=O)c2cc(OC)c(OC)c(OC)c2)cc1CN1CCc2cc(OC)c(OC)cc2C1C (centres undefined) | - | - | 20 | - | - | -
CCc1n(CC(O)COCC2CC=CCC2)c2ccccc2[n+]1C (centres undefined) | 35 | - | - | - | - | 26
CCOc1ccc(S(=O)(=O)n2cnc3cc(C)c(C)cc32)cc1 | 50 | - | - | - | - | 40
Cn1c(O)c(N=Nc2ccccc2[N+](=O)[O-])c2ccccc21 | . | . | . | - | . | .
COc1ccc(S(=O)(=O)N2c3ccccc3OCC2C(C)(C)C)cc1 (centres undefined) | - | - | 13.7 | - | - | -

Source: PubChem
